Results: ChEMBL document CHEMBL3414471 (J Med Chem, 2015)
Calls of active or inactive are those of the source. The calls are words filed in the database; no cut-off is given here.

Key:
CYP2C9 = CYP2C9 (Homo sapiens, UniProt P11712); test: Inhibition of human CYP2C9 using diclofenac as substrate at 10 uM; type: ADME; conditions: probe diclofenac
[1] = Drug uptake in CD1 mouse brain at 10 mg/kg, ip after 2 hrs; type: ADME, organism-based; set-up: dose 10 mg/kg, route intraperitoneal; conditions: read-out: Drug uptake
Procedure, shortened: (§1)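 CD1 mice received a single 10 mg/kg ip dose formulated in pure water. Brain (ng/g) and plasma (ng/mL) levels were measured at 0.5 and 2 h. Brain/plasma ratio assumed a brain tissue density of 1 g/mL.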

[2] = biological target: T1, 5-hydroxytryptamine receptor 2C (Homo sapiens, UniProt P28335); test: Agonist activity at human 5-HT2C receptor expressed in HEK293 cells assessed as calcium flux by FLIPR assay; type: functional, cell-based
T1 sequence (P28335 whole entry): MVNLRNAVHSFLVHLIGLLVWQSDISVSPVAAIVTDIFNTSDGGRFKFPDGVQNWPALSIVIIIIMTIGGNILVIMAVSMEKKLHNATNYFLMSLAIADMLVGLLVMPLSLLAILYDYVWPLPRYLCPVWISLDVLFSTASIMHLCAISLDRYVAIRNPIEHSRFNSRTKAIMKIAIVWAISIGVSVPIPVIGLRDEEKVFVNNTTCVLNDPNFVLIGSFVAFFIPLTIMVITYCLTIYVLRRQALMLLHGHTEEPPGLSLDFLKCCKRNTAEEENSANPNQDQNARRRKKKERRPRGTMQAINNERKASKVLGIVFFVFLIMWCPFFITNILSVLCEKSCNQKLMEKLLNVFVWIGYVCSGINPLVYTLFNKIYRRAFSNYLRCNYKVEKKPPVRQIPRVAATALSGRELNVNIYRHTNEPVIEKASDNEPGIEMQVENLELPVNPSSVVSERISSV

Liver microsome = test: Metabolic stability in human liver microsomes; type: ADME
Procedure, shortened: (§2)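 Incubation with human or CD-1 mouse liver microsomes for 1 h; stability expressed as % parent compound remaining.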

Salmonella typhimurium [3] = test: Mutagenic activity in Salmonella typhimurium TA1535 at 10 to 100 uM by ames test in presence of S9 mixture; type: toxicity, organism-based; conditions: salmonella enterica subsp. enterica serovar typhimurium
Procedure, shortened: (§3)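 Ames fluctuation test in Salmonella strains TA98, TA100, TA1535 and TA1537, with and without S9, at 10, 50 and 100 µM; scored negative or positive.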

Nucleic Acid [4] = test: Ratio of drug uptake from brain to plasma in CD1 mouse at 10 mg/kg, ip after 2 hrs; type: ADME, organism-based; set-up: dose 10 mg/kg, route intraperitoneal
CYP2B6 = biological target: T2, CYP2B6 (Homo sapiens, UniProt P20813); test: Inhibition of human CYP2B6 using bupropion as substrate at 10 uM; type: ADME; conditions: probe bupropion
T2 sequence (P20813 whole entry): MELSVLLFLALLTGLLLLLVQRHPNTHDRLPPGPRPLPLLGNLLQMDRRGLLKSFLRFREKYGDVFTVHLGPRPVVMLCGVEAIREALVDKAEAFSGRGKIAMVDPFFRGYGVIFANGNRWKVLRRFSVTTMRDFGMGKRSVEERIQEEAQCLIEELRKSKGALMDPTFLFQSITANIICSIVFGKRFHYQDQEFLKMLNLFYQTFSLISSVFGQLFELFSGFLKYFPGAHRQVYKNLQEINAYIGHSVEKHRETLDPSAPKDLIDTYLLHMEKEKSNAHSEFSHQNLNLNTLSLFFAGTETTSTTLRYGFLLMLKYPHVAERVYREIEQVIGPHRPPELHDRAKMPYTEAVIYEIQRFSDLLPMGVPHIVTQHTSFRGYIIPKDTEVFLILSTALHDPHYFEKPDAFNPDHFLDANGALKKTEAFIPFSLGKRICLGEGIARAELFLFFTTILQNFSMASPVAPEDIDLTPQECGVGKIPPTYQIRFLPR

[5] = biological target: T3, 5-hydroxytryptamine receptor 2B (Homo sapiens, UniProt P41595); test: Agonist activity at human 5-HT2B receptor expressed in HEK293 cells assessed as calcium flux by FLIPR assay relative to 5-HT; type: functional, cell-based
Procedure, shortened: (§4)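 Flp-In-293 cells stably expressing human 5-HT2A, 5-HT2B or 5-HT2C-INI; grown 24–48 h in DMEM/10% dialyzed FBS, plated on poly-L-Lys at 12000 cells/well in 1% dialyzed FBS for 24 h. Loaded 1 h at 37 °C with calcium dye in HBSS, 20 mM Hepes pH 7.40, 2.5 mM probenecid.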

[6] = Drug uptake in CD1 mouse brain at 10 mg/kg, ip after 0.5 hrs; type: ADME, organism-based; set-up: dose 10 mg/kg, route intraperitoneal; conditions: read-out: Drug uptake; procedure, shortened: as §1
Nucleic Acid [7] = test: Ratio of drug uptake from brain to plasma in CD1 mouse at 10 mg/kg, ip after 0.5 hrs; type: ADME, organism-based; set-up: dose 10 mg/kg, route intraperitoneal
[8] = biological target: T4, 5-hydroxytryptamine receptor 2C (Homo sapiens) (UniProt P28335); test: Agonist activity at human 5-HT2C receptor expressed in HEK293 cells assessed as calcium flux by FLIPR assay relative to 5-HT; type: functional, cell-based; procedure, shortened: as §4
T4 sequence (whole entry): T1 sequence (P28335 whole entry)

Liver = test: Metabolic stability in mouse liver microsomes; type: ADME; procedure, shortened: as §2
[9] = Plasma protein binding in human at 10 uM; type: ADME, cell-free
Procedure, shortened: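 Human plasma protein binding determined at 10 µM compound, expressed as % bound.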

[10] = biological target: 5-hydroxytryptamine receptor 2A (Homo sapiens, UniProt P28223); test: Agonist activity at human 5-HT2A receptor expressed in HEK293 cells assessed as calcium flux at 10 uM by FLIPR assay; type: functional, cell-based
Procedure, shortened: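 Flp-In-293 cells stably expressing human 5-HT2A, 5-HT2B or 5-HT2C-INI, grown in DMEM with 10% dialyzed FBS, then plated for 24 h in 1% dialyzed FBS. Cells were loaded 1 h at 37 °C with calcium dye in Hepes-buffered HBSS, pH 7.40, containing 2.5 mM probenecid. FLIPR read 10 s baseline, then 120 s after drug addition.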

[11] = biological target: T3, 5-hydroxytryptamine receptor 2B; test: Agonist activity at human 5-HT2B receptor expressed in HEK293 cells assessed as calcium flux by FLIPR assay; type: functional, cell-based
CYP3A = CYP3A (Homo sapiens, UniProt P08684+P20815+P24462+Q9HB55); test: Inhibition of human CYP3A using midazolam as substrate at 10 uM; type: ADME; conditions: probe midazolam
Procedure, shortened: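 Human liver microsomes, test compound at 10 µM, midazolam as CYP3A substrate; percent inhibition reported; run by a contract lab.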

Salmonella typhimurium [12] = test: Mutagenic activity in Salmonella typhimurium TA1535 at 10 to 100 uM by ames test; type: toxicity, organism-based; conditions: salmonella enterica subsp. enterica serovar typhimurium; procedure, shortened: as §3
Salmonella typhimurium [13] = test: Mutagenic activity in Salmonella typhimurium TA100 at 10 to 100 uM by ames test; type: toxicity, organism-based; conditions: salmonella enterica subsp. enterica serovar typhimurium; procedure, shortened: as §3
CYP2C19 = CYP2C19 (Homo sapiens, UniProt P33261); test: Inhibition of human CYP2C19 using omeprazole as substrate at 10 uM; type: ADME; conditions: probe omeprazole
[14] = Efflux ratio of permeability from apical to basolateral side over basolateral to apical side in human Caco2 cells at pH 7.4; type: ADME, cell-based; conditions: caco-2, pH 7.4
Mus musculus = test: Antipsychotic activity in C57BL/6J mouse assessed as reduction of amphetamine-induced locomotor activity administered ip 15 mins prior to amphetamine challenge measured for 105 mins by open field test relative to vehicle-treated control; type: functional, organism-based
[15] = Plasma concentration in CD1 mouse at 10 mg/kg, ip after 2 hrs; type: ADME, organism-based; set-up: dose 10 mg/kg, route intraperitoneal; procedure, shortened: as §1
[16] = Permeability from basolateral to apical side in human Caco2 cells at pH 7.4; type: ADME, cell-based; conditions: caco-2, pH 7.4
Procedure, shortened: (§5)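 Caco-2 monolayer permeability measured A–B and B–A in pH 7.4 buffer, reported as ×10−6 cm/s; A–B/B–A ratio derived from these.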

Salmonella typhimurium [17] = test: Mutagenic activity in Salmonella typhimurium TA98 at 10 to 100 uM by ames test; type: toxicity, organism-based; conditions: salmonella enterica subsp. enterica serovar typhimurium; procedure, shortened: as §3
Salmonella typhimurium [18] = test: Mutagenic activity in Salmonella typhimurium TA1537 at 10 to 100 uM by ames test; type: toxicity, organism-based; conditions: salmonella enterica subsp. enterica serovar typhimurium; procedure, shortened: as §3
Salmonella typhimurium [19] = test: Mutagenic activity in Salmonella typhimurium TA100 at 10 to 100 uM by ames test in presence of S9 mixture; type: toxicity, organism-based; conditions: salmonella enterica subsp. enterica serovar typhimurium; procedure, shortened: as §3
Salmonella typhimurium [20] = test: Mutagenic activity in Salmonella typhimurium TA98 at 10 to 100 uM by ames test in presence of S9 mixture; type: toxicity, organism-based; conditions: salmonella enterica subsp. enterica serovar typhimurium; procedure, shortened: as §3
[21] = Plasma concentration in CD1 mouse at 10 mg/kg, ip after 0.5 hrs; type: ADME, organism-based; set-up: dose 10 mg/kg, route intraperitoneal; procedure, shortened: as §1
[22] = Permeability from apical to basolateral side in human Caco2 cells at pH 7.4; type: ADME, cell-based; conditions: caco-2, pH 7.4; procedure, shortened: as §5
[23] = biological target: Voltage-gated inwardly rectifying potassium channel KCNH2 (Homo sapiens, UniProt Q12809); test: Inhibition of human ERG channel expressed in CHO cells by patch clamp method; type: cell-based
Salmonella typhimurium [24] = test: Mutagenic activity in Salmonella typhimurium TA1537 at 10 to 100 uM by ames test in presence of S9 mixture; type: toxicity, organism-based; conditions: salmonella enterica subsp. enterica serovar typhimurium; procedure, shortened: as §3
CYP2D6 = CYP2D6 (Homo sapiens, UniProt P10635); test: Inhibition of human CYP2D6 using dextromethorphan as substrate at 10 uM; type: ADME; conditions: probe dextromethorphan
Chain of CYP2D6 (P10635 whole entry): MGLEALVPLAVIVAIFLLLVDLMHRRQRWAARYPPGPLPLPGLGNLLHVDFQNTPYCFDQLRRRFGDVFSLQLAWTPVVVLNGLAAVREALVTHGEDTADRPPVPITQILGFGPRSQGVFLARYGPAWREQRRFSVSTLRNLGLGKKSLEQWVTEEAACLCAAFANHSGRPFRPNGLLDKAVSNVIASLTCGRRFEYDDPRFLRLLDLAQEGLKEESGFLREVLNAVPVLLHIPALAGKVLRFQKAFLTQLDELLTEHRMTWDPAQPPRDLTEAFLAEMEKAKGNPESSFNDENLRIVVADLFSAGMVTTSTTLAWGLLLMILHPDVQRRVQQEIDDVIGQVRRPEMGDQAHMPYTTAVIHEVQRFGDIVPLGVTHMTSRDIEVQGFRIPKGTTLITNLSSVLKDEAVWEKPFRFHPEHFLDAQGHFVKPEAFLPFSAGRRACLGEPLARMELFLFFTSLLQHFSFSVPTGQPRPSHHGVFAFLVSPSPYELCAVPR

T3 sequence (P41595 whole entry): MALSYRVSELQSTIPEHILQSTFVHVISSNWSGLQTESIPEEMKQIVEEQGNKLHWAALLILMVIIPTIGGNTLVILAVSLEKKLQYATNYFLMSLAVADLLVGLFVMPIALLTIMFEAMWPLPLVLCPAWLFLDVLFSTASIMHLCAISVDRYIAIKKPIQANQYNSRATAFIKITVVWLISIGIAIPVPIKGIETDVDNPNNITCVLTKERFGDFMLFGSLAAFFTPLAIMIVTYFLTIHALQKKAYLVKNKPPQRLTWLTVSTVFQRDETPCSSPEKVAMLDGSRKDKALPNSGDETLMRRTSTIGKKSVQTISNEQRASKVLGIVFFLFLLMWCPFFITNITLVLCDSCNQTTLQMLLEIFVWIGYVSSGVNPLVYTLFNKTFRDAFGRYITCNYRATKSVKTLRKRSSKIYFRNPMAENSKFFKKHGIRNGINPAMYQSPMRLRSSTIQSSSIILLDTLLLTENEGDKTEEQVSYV
Chain of 5-hydroxytryptamine receptor 2A (P28223 whole entry): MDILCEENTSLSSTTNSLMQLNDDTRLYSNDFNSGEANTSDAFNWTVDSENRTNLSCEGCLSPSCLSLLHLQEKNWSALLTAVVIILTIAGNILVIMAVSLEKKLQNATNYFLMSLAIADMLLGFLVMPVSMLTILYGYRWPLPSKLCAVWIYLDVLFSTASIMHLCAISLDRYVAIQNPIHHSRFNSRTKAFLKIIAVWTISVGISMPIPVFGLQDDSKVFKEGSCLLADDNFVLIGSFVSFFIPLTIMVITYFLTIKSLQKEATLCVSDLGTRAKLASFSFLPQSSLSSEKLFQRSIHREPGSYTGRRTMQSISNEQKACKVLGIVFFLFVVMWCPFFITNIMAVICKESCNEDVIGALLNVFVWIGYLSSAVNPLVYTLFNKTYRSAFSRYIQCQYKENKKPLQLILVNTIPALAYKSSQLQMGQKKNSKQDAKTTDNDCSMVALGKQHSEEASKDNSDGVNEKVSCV
Chain of Voltage-gated inwardly rectifying potassium channel KCNH2 (Q12809 whole entry): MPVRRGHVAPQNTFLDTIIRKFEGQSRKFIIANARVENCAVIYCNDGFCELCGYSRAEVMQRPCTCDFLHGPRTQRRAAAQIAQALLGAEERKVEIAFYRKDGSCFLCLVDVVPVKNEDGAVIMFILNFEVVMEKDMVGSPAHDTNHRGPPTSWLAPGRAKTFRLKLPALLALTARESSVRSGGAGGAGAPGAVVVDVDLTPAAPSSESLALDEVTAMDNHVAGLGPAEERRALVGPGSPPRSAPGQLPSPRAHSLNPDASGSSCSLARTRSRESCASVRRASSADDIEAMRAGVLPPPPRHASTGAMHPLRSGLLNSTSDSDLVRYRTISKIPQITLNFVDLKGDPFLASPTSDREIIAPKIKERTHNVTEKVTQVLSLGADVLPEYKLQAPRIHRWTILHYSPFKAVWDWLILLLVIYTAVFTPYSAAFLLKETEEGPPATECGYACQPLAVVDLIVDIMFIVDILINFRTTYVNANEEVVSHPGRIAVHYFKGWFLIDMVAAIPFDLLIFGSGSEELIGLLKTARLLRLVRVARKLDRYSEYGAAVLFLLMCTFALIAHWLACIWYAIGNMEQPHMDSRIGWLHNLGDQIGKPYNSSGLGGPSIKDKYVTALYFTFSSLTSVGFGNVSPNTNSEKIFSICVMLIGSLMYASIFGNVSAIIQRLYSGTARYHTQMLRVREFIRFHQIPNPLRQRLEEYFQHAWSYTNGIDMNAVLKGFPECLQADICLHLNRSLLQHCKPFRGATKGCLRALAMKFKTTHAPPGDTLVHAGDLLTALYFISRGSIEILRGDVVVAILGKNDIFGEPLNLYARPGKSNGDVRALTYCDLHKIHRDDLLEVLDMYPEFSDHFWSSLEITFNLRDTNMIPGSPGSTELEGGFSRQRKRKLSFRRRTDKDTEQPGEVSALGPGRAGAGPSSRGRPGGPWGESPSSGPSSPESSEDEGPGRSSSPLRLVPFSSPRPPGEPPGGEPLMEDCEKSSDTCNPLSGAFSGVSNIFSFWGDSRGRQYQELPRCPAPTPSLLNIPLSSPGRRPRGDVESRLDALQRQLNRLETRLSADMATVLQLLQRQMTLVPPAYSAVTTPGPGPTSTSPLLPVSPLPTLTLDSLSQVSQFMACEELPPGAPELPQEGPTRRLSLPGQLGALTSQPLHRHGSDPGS
Chain of CYP2C19 (P33261 whole entry): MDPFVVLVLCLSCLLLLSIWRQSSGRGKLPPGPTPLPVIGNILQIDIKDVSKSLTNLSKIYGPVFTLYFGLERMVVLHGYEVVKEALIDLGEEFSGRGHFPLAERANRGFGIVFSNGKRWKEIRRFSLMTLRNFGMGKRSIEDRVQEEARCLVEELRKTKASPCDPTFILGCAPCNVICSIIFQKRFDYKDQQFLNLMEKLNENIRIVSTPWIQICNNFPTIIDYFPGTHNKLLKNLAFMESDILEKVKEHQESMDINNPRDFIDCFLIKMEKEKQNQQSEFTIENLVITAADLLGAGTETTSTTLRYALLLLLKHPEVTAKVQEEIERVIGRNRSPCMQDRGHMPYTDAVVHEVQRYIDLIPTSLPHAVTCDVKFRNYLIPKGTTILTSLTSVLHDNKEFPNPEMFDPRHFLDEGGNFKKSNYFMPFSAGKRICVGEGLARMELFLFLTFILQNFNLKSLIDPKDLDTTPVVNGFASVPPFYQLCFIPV
Chain of CYP2C9 (P11712 whole entry): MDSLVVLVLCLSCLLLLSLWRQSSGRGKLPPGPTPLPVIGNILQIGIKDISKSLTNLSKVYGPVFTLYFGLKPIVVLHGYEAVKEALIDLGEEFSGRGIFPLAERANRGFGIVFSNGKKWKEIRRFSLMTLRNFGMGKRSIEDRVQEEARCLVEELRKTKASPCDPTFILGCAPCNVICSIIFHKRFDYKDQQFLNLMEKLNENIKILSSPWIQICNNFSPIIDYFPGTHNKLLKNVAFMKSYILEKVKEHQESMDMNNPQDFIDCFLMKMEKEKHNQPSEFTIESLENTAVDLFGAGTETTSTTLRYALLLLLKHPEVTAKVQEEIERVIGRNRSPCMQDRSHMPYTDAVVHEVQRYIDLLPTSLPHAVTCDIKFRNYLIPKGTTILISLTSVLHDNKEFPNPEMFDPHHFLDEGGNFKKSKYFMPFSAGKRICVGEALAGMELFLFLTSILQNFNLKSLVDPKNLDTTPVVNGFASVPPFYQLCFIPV

`C=C(F)COc1ccc(Cl)cc1[C@H]1C[C@@H]1CN.Cl` gave an inhibition at 10 µM (CYP2C9) of 51%, a concentration at 2 h [1] of 14700 ng/g and an EC50 [2] of 133 nM. For the same compound, the Stability (Liver microsome) was 80%, the Activity (Salmonella typhimurium [3]) was “Non-toxic” and the BPR (Nucleic Acid [4]) was 16.2. It also gave an inhibition at 10 µM (CYP2B6) of 77%, an Emax [5] of 27% and a concentration at 0.5 h [6] of 17500 ng/g. The BPR (Nucleic Acid [7]) was 12.1, the Emax [8] was 81% and the Stability (Liver) was 62%. The PPB [9] was 68%, the Activity [10] was “inactive” and the EC50 [11] was 1690 nM. The inhibition at 10 µM (CYP3A) was 27%, the Activity (Salmonella typhimurium [12]) was “Non-toxic” and the Activity (Salmonella typhimurium [13]) was “Non-toxic”. The inhibition at 10 µM (CYP2C19) was 33%, the Ratio [14] was 3.5 and the Activity (Mus musculus) was “Dose-dependent effect”. For the same compound, the concentration at 2 h [15] was 903 ng/mL, the permeability [16] was 10.8 ×10⁻⁶ cm/s and the Activity (Salmonella typhimurium [17]) was “Non-toxic”. The Activity (Salmonella typhimurium [18]) was “Non-toxic”, the Activity (Salmonella typhimurium [19]) was “Non-toxic” and the Activity (Salmonella typhimurium [20]) was “Non-toxic”. For the same compound, the concentration at 0.5 h [21] was 1440 ng/mL, the permeability [22] was 38.3 ×10⁻⁶ cm/s and the IC50 [23] was 3980 nM. The Activity (Salmonella typhimurium [24]) was “Non-toxic” and the inhibition at 10 µM (CYP2D6) was 80%.
